The structures appear in SMILES notation. Activity calls are given as the source filed them.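 Rule for the calls: active = viability drop with AC50 at most twice the sample's highest valid dose; inconclusive = flat curve with moderate loss, or a poor fit; inactive = the rest.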

System in one assay: not listed separately
Description: viability of MITF-independent A375 cells – cell-based, CellTiter-Glo luminescence, dry powder, set 5, counter-screen for MITF inhibitor project, dose response (AID 624368). The conditions noted are these: A375 viability, CellTiter-Glo ATP luminescence, 24 h; at 35 µM (top of the series). An outline of the steps:
(§1)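 Detection: ATP luminescence, CellTiter-Glo. System: MITF-independent A375 melanoma cells. Amount: 3000 cells per well. Times: 24 h compound exposure, 37 °C.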
As to `NC1=C(c2ccc(OC(F)(F)F)cc2)C(=O)c2ccccc2C1=O`, the activity change, negative = cytotoxicity was -3.65% (inactive).

In the case of `O=C1C(NS(=O)(=O)c2ccccc2)=C(N2CCOCC2)C(=O)c2ccccc21`, the activity change, negative = cytotoxicity was -1.41% (inactive). Consider `CCN1CCN(C2=C(NS(=O)(=O)c3ccc(Br)cc3)C(=O)c3ccccc3C2=O)CC1`, for which the activity change, negative = cytotoxicity was 8.86% (inactive). In the case of `O=C1C=C(NS(=O)(=O)c2ccc(Br)cc2)C(=O)c2ccccc21`, the activity change, negative = cytotoxicity was 2.29% (inactive). Consider `NC1=C(NS(=O)(=O)c2ccc(Br)s2)C(=O)c2ccccc2C1=O`, for which the activity change, negative = cytotoxicity was 3.75% (inactive). Take `O=C1C(Nc2ccccc2)=C(NS(=O)(=O)c2ccccc2[N+](=O)[O-])C(=O)c2ccccc21`: the activity change, negative = cytotoxicity is -2.72% (inactive). Regarding `CNC1=CC(=O)c2ccccc2C1=O`, the activity change, negative = cytotoxicity is 3.5% (inactive). Same read-out and setting: the figure for `O=C1C(NS(=O)(=O)c2ccccc2)=C(N2CCCCC2)C(=O)c2ccccc21` is 0.773% (inactive).

The subject of the next assay is A375 viability, CellTiter-Glo ATP luminescence, 24 h. Described as above.
Settings: not given
Summed up: as §1
A word on the AC50: it is the concentration giving half of the maximal activity seen. With `O=C1C(NS(=O)(=O)c2ccc(Br)s2)=C(N2CCCCC2)C(=O)c2ccccc21`, the AC50 is > 70 µM (inactive). On to `O=C1C(NS(=O)(=O)c2ccc(Br)s2)=C(N2CCOCC2)C(=O)c2ccccc21`, for which the AC50 is > 70 µM (inactive).

For `O=C1C(NS(=O)(=O)c2ccccc2)=C(c2ccccc2)C(=O)c2ccccc21`, the AC50 is > 70 µM (inactive). As to `COc1ccc(S(=O)(=O)N(C(C)=O)c2ccc(OC(C)=O)c3ccccc23)cc1[N+](=O)[O-]`, the AC50 was > 70 µM (inactive).

For `Cc1ccc(C(=O)NC2=C(c3ccccc3)C(=O)c3ccccc3C2=O)o1`, the AC50 was 32 µM.

Take `C=CCNC1=C(N(C)C(C)=O)C(=O)c2ccccc2C1=O`: the AC50 is 23 µM.

Take `CN1CCN(C2=C(NS(=O)(=O)c3ccc(Br)s3)C(=O)c3ccccc3C2=O)CC1`: the AC50 is > 70 µM (inactive). Consider `CC1CCN(CC(CS(=O)(=O)c2ccc([N+](=O)[O-])cc2)N2CCC(C)CC2)CC1` (configuration not stated), for which the AC50 is > 70 µM (inactive). In the case of `CCN(CC)CCNC1=C(Nc2ccccc2)C(=O)c2ccccc2C1=O`, the AC50 was > 70 µM (inactive). Take `CCN(CC)CCCNC1=C(Nc2ccccc2)C(=O)c2ccccc2C1=O`: the AC50 was > 70 µM (inactive).

`C[C@@H](NC1=C(Nc2ccccc2)C(=O)c2ccccc2C1=O)c1ccccc1`: the AC50 is > 70 µM (inactive). On to `NC1=C(NS(=O)(=O)c2cccs2)C(=O)c2ccccc2C1=O`, for which the AC50 was > 70 µM (inactive). Same read-out and setting: as for `CCN1CCN(C2=C(NS(=O)(=O)c3ccc(Br)s3)C(=O)c3ccccc3C2=O)CC1`, the figure is > 70 µM (inactive). As for `O=C1C(Nc2ccccc2)=C(N2CCSCC2)C(=O)c2ccccc21`, the AC50 was > 70 µM (inactive).

Regarding `O=C1C(Nc2ccccc2)=C(N2CCCCC2)C(=O)c2ccccc21`, the AC50 is > 70 µM (inactive).

For `NC1=C(NS(=O)(=O)c2ccc(Br)cc2)C(=O)c2ccccc2C1=O`, the AC50 was > 70 µM (inactive). Regarding `CN1CCN(C2=C(Nc3ccccc3)C(=O)c3ccccc3C2=O)CC1`, the AC50 was > 70 µM (inactive). In the case of `O=C(NC1=C(c2ccccc2)C(=O)c2ccccc2C1=O)c1ccco1`, the AC50 is 29.1 µM.

For the compound `COC1=C(NS(=O)(=O)c2ccccc2)C(=O)c2ccccc2C1=O`, the AC50 is > 70 µM (inactive). Take `CC(=O)N(C)C1=C(N2CCN(C)CC2)C(=O)c2ccccc2C1=O`: the AC50 is 24.3 µM. For the compound `NC1=C(NC(=O)c2ccccc2)C(=O)c2ccccc2C1=O`, the AC50 was > 70 µM (inactive).

Turning to `NC1=C(NS(=O)(=O)c2ccccc2)C(=O)c2ccccc2C1=O`, the AC50 is > 70 µM (inactive).

Regarding `O=C(NC1=C(N2CCOCC2)C(=O)c2ccccc2C1=O)c1ccc(Br)cc1`, the AC50 is > 70 µM (inactive). In the case of `O=C1C(NS(=O)(=O)c2cccs2)=C(c2ccccc2)C(=O)c2ccccc21`, the AC50 was > 70 µM (inactive). Regarding `O=C(CNc1cccc2ccccc12)N/N=C/c1ccc([N+](=O)[O-])o1`, the AC50 was > 70 µM (inactive). The same measure, in the same setting: the figure for `O=C1C=C(Nc2ccccc2)C(=O)c2ccccc21` is > 70 µM (inactive). Still for that read-out and setting: the figure for `CCN1CCN(C2=C(NC(=O)c3ccc(Br)cc3)C(=O)c3ccccc3C2=O)CC1` is 28 µM; for `O=C1C(NS(=O)(=O)c2ccc(Br)s2)=C(N2CCSCC2)C(=O)c2ccccc21` it is > 70 µM (inactive). As to `O=C(NC1=C(N2CCCCC2)C(=O)c2ccccc2C1=O)c1ccc(Br)cc1`, the AC50 was > 70 µM (inactive). `COC1=C(NS(=O)(=O)c2ccc(Br)cc2)C(=O)c2ccccc2C1=O`: the AC50 was > 70 µM (inactive). The same measure, in the same setting: as for `O=C1C=C(NS(=O)(=O)c2cccs2)C(=O)c2ccccc21`, the figure is > 70 µM (inactive); as for `CN1CCN(C2=C(NC(=O)c3ccc(Br)cc3)C(=O)c3ccccc3C2=O)CC1`, 32.2 µM. For the compound `Cc1nc2ccccc2n1/N=C/c1ccc([N+](=O)[O-])s1`, the AC50 was > 70 µM (inactive).

Consider `O=C(NC1=C(N2CCSCC2)C(=O)c2ccccc2C1=O)c1ccc(Br)cc1`, for which the AC50 was > 70 µM (inactive). Same read-out and setting: as for `C=CCNC1=C(Cl)C(=O)c2ccccc2C1=O`, the figure is > 70 µM (inactive). As for `NC1=CC(=O)c2ccccc2C1=O`, the AC50 was > 70 µM (inactive). As to `O=C1C=C(NS(=O)(=O)c2ccccc2)C(=O)c2ccccc21`, the AC50 was > 70 µM (inactive). `COC1=C(Nc2ccccc2)C(=O)c2ccccc2C1=O`: the AC50 was > 70 µM (inactive). In the case of `COC1=C(NS(=O)(=O)c2cccs2)C(=O)c2ccccc2C1=O`, the AC50 was > 70 µM (inactive). Consider `O=C1C(NS(=O)(=O)c2cccs2)=C(N2CCCCC2)C(=O)c2ccccc21`, for which the AC50 was > 70 µM (inactive). With `O=C1C(Nc2ccccc2)=C(N2CCOCC2)C(=O)c2ccccc21`, the AC50 was > 70 µM (inactive). The same measure, in the same setting: the figure for `NC1=C(c2ccccc2)C(=O)c2ccccc2C1=O` is > 70 µM (inactive); for `C=CCNC1=C(Nc2ccccc2)C(=O)c2ccccc2C1=O` it is > 70 µM (inactive). With `O=C1C(Nc2ccccc2)=C(c2ccccc2)C(=O)c2ccccc21`, the AC50 was > 70 µM (inactive).
